Laboratory results: ChEMBL document CHEMBL1132410, “5-Chloro-N-(4-methoxy-3-piperazin-1-yl- phenyl)-3-methyl-2-benzothiophenesulfon- amide (SB-271046): a potent, selective, and orally bioavailable 5-HT6 receptor antagonist” (J Med Chem, 1999)
pIC50, pKi: −log10 of the molar value. Blank lines part the entries; values can stand above or below the compound they belong to.

What was measured:
Cytochrome P450 1A2 = biological target: T1, Cytochrome P450 1A2 (Homo sapiens, UniProt P05177); test: Inhibition of human cytochrome P450 1A2 activity as caffeine N3 demethylation (500 uM); format: ADME
T1 sequence (P05177 whole entry): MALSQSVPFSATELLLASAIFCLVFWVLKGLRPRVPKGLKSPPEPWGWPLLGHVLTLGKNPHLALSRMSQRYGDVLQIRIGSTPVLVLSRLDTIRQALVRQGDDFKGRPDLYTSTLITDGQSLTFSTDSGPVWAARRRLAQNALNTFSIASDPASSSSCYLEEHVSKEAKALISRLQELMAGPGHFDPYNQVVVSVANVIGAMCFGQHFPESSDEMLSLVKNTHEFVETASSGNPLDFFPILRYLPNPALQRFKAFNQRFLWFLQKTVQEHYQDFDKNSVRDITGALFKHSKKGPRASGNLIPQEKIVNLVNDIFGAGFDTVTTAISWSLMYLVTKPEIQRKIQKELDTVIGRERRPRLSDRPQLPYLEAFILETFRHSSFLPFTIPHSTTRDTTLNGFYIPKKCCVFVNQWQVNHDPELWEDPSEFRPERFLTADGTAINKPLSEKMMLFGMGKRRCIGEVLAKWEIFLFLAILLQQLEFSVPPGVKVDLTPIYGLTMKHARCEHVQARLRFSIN
Summary of the method: (§1)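 Heterologously expressed human CYP isoforms in isoform-selective assays, with substrate at its Km. CYP1A2: caffeine N3-demethylation (500 μM). CYP2C9: tolbutamide methylhydroxylation (100 μM). CYP2C19: S-mephenytoin 4-hydroxylation (100 μM). CYP2D6: bufuralol 1'-hydroxylation (10 μM). CYP3A4: total cyclosporin oxidation (1 μM). IC50 is the mean of duplicate determinations, agreeing within 10%.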

[1] = biological target: 5-hydroxytryptamine receptor 2B (Homo sapiens, UniProt P41595); test: Compound was tested for its binding affinity against cloned human 5-hydroxytryptamine 2B receptor in HEK 293 cells using [3H]5-HT; format: cell-based, HEK293
Summary of the method: (§2)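 Radioligand binding at human cloned receptors; cell hosts and radioligands as listed per line: 5-HT1A, 5-HT2A, 5-HT2B, 5-HT2C and 5-HT7 in HEK 293 cells; 5-HT1B, 5-HT1D, 5-HT1E, 5-HT1F, D2 and D3 in CHO cells; 5-HT6 in HeLa cells. Values are the mean of at least two determinations, each within 0.2 log unit of the mean.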

[2] = biological target: 5-hydroxytryptamine receptor 4 (Homo sapiens, UniProt Q13639); test: Compound was tested for its binding affinity against 5-hydroxytryptamine 4 receptor
[3] = biological target: T2, Alpha-1B adrenergic receptor (Homo sapiens, UniProt P35368); test: Compound was tested for its binding affinity against adrenergic Alpha-1B adrenergic receptor
T2 sequence (P35368 whole entry): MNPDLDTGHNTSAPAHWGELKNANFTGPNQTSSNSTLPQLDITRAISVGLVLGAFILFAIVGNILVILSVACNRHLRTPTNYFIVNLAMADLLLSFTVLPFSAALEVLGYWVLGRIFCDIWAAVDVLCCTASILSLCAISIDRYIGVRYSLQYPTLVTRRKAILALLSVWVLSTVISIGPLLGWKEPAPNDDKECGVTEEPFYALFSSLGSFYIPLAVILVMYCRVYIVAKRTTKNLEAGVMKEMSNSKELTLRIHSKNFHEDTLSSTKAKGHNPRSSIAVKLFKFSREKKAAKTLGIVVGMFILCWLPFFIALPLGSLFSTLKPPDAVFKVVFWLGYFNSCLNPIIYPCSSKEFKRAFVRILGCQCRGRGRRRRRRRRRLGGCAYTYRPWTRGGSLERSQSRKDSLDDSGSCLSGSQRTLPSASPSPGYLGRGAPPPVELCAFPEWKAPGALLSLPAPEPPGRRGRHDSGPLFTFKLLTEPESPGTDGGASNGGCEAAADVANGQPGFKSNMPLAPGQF

[4] = biological target: 5-hydroxytryptamine receptor 2A (Homo sapiens, UniProt P28223); test: Compound was tested for its binding affinity against 5-hydroxytryptamine 2A receptor in human cloned receptors in HEK 293 cells using [3H]ketanserin; format: cell-based, HEK293; summary of the method: as §2
[5] = biological target: T3, 5-hydroxytryptamine receptor 2C (Homo sapiens, UniProt P28335); test: Compound was tested for its binding affinity against human cloned 5-hydroxytryptamine 2C receptor in HEK 293 cells using [3H]mesulergine; format: cell-based, HEK293; summary of the method: as §2
T3 sequence (P28335 whole entry): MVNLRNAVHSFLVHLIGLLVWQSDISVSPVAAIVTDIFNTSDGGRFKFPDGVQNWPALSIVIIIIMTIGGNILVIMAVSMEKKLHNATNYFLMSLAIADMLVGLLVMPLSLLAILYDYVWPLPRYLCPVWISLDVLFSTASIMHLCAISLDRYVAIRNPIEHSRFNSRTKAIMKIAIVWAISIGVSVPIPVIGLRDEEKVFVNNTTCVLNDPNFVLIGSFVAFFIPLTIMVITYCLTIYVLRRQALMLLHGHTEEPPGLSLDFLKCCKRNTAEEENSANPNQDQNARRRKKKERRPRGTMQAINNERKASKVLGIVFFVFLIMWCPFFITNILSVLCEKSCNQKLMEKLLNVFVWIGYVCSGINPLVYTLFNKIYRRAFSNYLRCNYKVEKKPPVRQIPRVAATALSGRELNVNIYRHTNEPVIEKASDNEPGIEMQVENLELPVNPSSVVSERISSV

[6] = biological target: 5-hydroxytryptamine receptor 1D (Homo sapiens, UniProt P28221); test: Compound was tested for its binding affinity against human cloned 5-hydroxytryptamine 1D receptor in CHO cells using [3H]5-HT; format: cell-based; summary of the method: as §2
[7] = biological target: 5-hydroxytryptamine receptor 1E (Homo sapiens, UniProt P28566); test: Compound was tested for its binding affinity against cloned human 5-hydroxytryptamine 1E receptor in CHO cells using [3H]-5-HT; format: cell-based; summary of the method: as §2
[8] = biological target: 5-hydroxytryptamine receptor 6 (Homo sapiens, UniProt P50406); test: Binding affinity against human cloned 5-hydroxytryptamine 6 receptor in HeLa cells using [3H]LSD; format: cell-based; summary of the method: as §2
[9] = biological target: T4, 5-hydroxytryptamine receptor 1A (Homo sapiens, UniProt P08908); test: Compound was tested for its binding affinity against 5-hydroxytryptamine 1A receptor in human cloned receptors in HEK 293 cells using [3H]8-OH-DPAT; format: cell-based, HEK293; summary of the method: as §2
T4 sequence (P08908 whole entry): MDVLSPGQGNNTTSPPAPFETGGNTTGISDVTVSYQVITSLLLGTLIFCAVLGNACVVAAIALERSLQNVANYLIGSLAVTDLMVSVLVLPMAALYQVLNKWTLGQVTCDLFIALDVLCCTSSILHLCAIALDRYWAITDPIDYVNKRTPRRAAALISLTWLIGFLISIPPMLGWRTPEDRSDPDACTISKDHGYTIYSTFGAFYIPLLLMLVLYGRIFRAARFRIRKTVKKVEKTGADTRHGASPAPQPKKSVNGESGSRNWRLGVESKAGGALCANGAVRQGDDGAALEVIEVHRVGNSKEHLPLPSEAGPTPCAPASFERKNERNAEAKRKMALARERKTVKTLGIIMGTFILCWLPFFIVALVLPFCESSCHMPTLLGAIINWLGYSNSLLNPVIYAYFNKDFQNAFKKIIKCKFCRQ

Cytochrome P450 2C19 = Cytochrome P450 2C19 (Homo sapiens, UniProt P33261); test: Inhibition of human cytochrome P450 2C19 as S-mephenytoin-4-hydroxylation (100 uM); format: ADME; summary of the method: as §1
Cytochrome P450 2D6 = Cytochrome P450 2D6 (Homo sapiens, UniProt P10635); test: Inhibition of human cytochrome P450 2D6 as bufuralol 1''-hydroxylation (10 uM); format: ADME; summary of the method: as §1
[10] = biological target: 5-hydroxytryptamine receptor 1B (Homo sapiens, UniProt P28222); test: Compound was tested for its binding affinity against human cloned 5-hydroxytryptamine 1B receptor in CHO cells using [3H]5-HT; format: cell-based; summary of the method: as §2
Cytochrome P450 2C9 = Cytochrome P450 2C9 (Homo sapiens, UniProt P11712); test: Inhibitory potential of human cytochrome P450 2C9 as Tolbutamide methylhydroxylation (100 uM); format: ADME; summary of the method: as §1
Cytochrome P450 3A4 = Cytochrome P450 3A4 (Homo sapiens, UniProt P08684); test: Inhibition of human cytochrome P450 3A4 as total cyclosporin oxidation (1 uM); format: ADME
Summary of the method: as §1, with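 “μM).” for “μM). IC50 is the mean of duplicate determinations, agreeing within 10%.”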

[11] = biological target: 5-hydroxytryptamine receptor 7 (Homo sapiens, UniProt P34969); test: Compound was tested for its binding affinity against human cloned 5-hydroxytryptamine 7 receptor in HEK 293 cells using [3H]5-CT; format: cell-based, HEK293; summary of the method: as §2
D(3) dopamine receptor = D(3) dopamine receptor (Homo sapiens, UniProt P35462); test: Compound was tested for its binding affinity against Dopamine receptor D3 in human cloned receptors in CHO cells using [125 I]iodosulpride; format: cell-based; summary of the method: as §2
[12] = biological target: T5, 5-hydroxytryptamine receptor 1F (Homo sapiens, UniProt P30939); test: Compound was tested for its binding affinity against 5-hydroxytryptamine 1F receptor in human cloned receptors in CHO cells using [3H]5-HT; format: cell-based; summary of the method: as §2
T5 sequence (P30939 whole entry): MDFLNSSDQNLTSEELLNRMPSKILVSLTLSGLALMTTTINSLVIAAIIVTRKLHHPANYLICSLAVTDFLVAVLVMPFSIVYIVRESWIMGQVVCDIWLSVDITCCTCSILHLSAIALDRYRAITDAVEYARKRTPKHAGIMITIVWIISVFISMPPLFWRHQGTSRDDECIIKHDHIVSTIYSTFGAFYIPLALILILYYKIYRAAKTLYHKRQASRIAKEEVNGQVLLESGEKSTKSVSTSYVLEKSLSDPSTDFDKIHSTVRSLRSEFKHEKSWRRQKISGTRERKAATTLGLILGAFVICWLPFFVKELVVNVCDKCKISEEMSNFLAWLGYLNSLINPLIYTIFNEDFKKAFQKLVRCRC

D(2) dopamine receptor = D(2) dopamine receptor (Homo sapiens, UniProt P14416); test: Compound was tested for its binding affinity against Dopamine receptor D2 in human cloned receptors in CHO cells using [125 I]iodosulpride; format: cell-based; summary of the method: as §2
Homo sapiens = organism: Homo sapiens; test: Selectivity for 5-HT6 receptors with respect to the 5-HT1A, 5-HT1B, 5-HT1D, 5-HT1E, 5-HT1F, 5-HT2A, 5-HT2B, 5-HT2C, 5-HT4, 5-HT7, Alpha-1B, D2, D3 receptors.

5-hydroxytryptamine receptor 6, sequence (P50406 whole entry): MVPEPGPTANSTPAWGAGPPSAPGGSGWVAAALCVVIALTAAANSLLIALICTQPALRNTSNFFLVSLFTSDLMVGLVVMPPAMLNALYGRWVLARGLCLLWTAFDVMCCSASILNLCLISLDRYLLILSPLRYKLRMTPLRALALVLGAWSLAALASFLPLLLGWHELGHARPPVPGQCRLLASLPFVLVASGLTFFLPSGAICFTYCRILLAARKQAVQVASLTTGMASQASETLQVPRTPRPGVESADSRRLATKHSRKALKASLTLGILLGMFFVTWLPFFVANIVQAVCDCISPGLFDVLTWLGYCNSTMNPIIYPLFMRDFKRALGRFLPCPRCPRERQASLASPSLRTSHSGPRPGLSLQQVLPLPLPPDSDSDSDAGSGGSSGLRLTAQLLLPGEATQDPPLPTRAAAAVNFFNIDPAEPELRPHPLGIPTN
5-hydroxytryptamine receptor 7, sequence (P34969 whole entry): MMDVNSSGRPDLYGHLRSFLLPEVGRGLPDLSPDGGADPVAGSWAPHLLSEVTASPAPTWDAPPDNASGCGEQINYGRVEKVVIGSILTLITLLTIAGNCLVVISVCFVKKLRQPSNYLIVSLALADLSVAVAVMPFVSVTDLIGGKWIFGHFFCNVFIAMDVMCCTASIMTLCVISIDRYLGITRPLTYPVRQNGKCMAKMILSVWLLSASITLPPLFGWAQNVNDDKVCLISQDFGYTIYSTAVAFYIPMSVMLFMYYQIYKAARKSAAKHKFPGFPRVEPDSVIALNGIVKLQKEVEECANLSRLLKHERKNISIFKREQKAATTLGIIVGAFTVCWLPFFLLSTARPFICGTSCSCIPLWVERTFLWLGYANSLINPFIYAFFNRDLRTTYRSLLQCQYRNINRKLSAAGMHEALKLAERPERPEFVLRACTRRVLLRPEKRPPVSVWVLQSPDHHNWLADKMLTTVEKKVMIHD
5-hydroxytryptamine receptor 4, sequence (Q13639 whole entry): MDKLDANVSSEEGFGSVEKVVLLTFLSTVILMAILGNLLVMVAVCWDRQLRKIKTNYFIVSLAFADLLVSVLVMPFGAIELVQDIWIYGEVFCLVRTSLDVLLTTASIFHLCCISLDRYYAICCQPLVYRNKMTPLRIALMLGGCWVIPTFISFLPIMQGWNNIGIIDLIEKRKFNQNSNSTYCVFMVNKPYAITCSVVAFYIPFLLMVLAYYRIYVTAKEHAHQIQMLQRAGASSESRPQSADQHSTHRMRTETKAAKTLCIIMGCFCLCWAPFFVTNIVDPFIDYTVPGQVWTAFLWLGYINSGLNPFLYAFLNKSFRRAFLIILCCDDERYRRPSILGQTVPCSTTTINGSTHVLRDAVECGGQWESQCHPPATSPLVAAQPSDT
Cytochrome P450 2C9, sequence (P11712 whole entry): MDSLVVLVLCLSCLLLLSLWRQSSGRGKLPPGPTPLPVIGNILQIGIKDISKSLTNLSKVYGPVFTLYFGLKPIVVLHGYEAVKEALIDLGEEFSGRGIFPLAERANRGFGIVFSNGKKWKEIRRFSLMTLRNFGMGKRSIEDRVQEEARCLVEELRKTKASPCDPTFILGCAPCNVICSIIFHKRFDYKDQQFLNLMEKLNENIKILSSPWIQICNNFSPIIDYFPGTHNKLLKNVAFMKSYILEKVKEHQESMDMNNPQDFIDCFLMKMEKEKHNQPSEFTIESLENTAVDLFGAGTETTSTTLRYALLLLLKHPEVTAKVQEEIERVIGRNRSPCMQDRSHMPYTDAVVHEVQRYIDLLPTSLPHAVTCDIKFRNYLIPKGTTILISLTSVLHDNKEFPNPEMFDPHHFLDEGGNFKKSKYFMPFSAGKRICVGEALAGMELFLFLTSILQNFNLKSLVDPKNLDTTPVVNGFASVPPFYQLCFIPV
Cytochrome P450 2C19, sequence (P33261 whole entry): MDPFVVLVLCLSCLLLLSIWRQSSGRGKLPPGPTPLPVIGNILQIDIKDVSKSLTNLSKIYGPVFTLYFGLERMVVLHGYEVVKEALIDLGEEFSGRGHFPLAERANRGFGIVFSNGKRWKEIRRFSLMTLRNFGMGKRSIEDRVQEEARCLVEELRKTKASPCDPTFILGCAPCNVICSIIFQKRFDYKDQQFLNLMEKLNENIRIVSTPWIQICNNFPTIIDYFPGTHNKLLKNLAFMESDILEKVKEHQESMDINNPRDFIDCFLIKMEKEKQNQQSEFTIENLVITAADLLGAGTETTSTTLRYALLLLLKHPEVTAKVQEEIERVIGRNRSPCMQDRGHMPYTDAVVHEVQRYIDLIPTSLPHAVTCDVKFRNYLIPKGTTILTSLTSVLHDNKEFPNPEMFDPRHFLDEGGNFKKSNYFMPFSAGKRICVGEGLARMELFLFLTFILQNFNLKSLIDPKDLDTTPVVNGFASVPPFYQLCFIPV
5-hydroxytryptamine receptor 2B, sequence (P41595 whole entry): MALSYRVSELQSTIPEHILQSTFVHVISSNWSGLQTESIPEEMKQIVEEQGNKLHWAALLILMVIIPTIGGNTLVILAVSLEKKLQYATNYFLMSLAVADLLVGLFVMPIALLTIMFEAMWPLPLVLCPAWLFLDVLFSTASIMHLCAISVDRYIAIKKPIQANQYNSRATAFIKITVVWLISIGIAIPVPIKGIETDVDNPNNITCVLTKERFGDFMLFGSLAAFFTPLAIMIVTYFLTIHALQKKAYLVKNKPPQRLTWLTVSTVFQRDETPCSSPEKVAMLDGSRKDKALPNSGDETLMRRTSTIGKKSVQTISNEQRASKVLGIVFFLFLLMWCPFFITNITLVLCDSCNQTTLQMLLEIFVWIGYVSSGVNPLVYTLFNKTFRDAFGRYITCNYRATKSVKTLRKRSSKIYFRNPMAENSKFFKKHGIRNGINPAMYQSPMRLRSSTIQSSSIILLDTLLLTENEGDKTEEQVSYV
Cytochrome P450 2D6, sequence (P10635 whole entry): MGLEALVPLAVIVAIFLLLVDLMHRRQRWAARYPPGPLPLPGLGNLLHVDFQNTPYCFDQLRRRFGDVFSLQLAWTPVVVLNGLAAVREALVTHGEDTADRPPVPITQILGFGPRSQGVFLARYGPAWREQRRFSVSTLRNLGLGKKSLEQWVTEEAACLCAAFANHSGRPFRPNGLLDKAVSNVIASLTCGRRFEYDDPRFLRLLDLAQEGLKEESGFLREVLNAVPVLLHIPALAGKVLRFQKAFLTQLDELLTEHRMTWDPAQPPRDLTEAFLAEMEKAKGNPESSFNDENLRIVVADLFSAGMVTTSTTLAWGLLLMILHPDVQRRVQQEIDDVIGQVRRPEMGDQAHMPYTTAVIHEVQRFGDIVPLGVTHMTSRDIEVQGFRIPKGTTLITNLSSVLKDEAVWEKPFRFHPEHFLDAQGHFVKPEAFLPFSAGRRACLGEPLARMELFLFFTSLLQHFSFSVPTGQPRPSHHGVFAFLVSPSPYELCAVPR
Cytochrome P450 3A4, sequence (P08684 whole entry): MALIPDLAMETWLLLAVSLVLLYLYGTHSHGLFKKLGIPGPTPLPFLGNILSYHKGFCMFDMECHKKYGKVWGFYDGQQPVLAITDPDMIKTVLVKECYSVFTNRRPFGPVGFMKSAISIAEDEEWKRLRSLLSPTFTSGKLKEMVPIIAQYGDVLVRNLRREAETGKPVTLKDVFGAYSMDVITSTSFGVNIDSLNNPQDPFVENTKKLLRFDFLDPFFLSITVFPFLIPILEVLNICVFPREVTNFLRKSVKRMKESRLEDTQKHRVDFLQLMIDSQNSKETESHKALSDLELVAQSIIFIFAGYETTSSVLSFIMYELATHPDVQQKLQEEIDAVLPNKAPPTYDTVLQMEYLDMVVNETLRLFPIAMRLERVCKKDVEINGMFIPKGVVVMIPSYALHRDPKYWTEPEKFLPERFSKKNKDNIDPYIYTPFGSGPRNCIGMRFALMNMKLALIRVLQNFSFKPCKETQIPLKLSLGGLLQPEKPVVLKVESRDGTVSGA
D(2) dopamine receptor, sequence (P14416 whole entry): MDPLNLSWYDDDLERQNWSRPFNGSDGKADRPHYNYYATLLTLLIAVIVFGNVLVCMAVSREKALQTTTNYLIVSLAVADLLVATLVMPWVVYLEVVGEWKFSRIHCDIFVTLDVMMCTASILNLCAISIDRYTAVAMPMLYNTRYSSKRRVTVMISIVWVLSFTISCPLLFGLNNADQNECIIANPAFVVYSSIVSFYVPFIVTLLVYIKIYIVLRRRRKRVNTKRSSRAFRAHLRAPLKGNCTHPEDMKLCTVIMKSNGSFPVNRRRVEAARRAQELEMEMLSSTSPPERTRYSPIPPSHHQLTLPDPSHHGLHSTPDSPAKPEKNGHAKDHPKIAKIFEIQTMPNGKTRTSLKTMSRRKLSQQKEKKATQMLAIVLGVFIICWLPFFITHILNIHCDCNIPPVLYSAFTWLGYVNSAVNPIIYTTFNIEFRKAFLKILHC
5-hydroxytryptamine receptor 1E, sequence (P28566 whole entry): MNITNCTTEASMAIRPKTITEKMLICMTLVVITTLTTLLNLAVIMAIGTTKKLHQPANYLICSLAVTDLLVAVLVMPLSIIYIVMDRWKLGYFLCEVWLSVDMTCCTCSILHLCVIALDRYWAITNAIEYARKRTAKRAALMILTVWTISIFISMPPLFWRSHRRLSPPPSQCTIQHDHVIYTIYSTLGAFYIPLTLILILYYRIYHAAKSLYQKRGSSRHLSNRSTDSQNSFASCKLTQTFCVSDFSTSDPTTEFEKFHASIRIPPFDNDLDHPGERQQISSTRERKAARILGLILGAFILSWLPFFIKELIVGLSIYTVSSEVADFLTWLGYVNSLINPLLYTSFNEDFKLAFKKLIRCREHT
5-hydroxytryptamine receptor 1D, sequence (P28221 whole entry): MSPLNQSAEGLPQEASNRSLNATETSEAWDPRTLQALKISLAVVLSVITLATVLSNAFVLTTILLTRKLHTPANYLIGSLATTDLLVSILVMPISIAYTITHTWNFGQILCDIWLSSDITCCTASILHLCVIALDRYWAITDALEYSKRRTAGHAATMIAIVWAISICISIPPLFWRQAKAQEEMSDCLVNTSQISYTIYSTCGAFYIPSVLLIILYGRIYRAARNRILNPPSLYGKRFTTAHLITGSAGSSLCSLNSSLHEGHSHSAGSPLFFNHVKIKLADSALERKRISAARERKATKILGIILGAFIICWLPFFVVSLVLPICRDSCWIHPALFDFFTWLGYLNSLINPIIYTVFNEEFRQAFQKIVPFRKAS

SMILES: COc1ccc(NS(=O)(=O)c2cc(I)ccc2C)cc1N1CCN(C)CC1
pKi [8]: 9.00 | Selectivity (Homo sapiens): > 125

SMILES: COc1ccc(NS(=O)(=O)c2c(F)c(Br)cc(F)c2Br)cc1N1CCN(C)CC1
pKi [8]: 8.50 | Selectivity (Homo sapiens): > 300

SMILES: CNc1cc(NS(=O)(=O)c2ccc(N)cc2)nc(NC)n1
pKi [8]: 7.30

Now from value to compound:

pIC50 (Cytochrome P450 1A2): 5.00 | pKi [1]: 6.20 | pKi [2]: 5.60 | pKi [3]: 5.60 | pKi [4]: 5.90 | pKi [5]: 6.00 | pKi [6]: 6.60 | pKi [7]: 5.80 | pKi [8]: 8.30 | pKi [9]: 6.60 | pIC50 (Cytochrome P450 2C19): 4.34 | pIC50 (Cytochrome P450 2D6): 4.96 | pKi [10]: 6.40 | pIC50 (Cytochrome P450 2C9): < 4.00 | pIC50 (Cytochrome P450 3A4): 5.22 | pKi [11]: 5.60 | pKi (D(3) dopamine receptor): 6.10 | pKi [12]: 6.50 | pKi (D(2) dopamine receptor): 5.40
SMILES: COc1ccc(NS(=O)(=O)c2ccc(Br)cc2)cc1N1CCN(C)CC1

pKi [8]: 8.00 | Selectivity (Homo sapiens): 80
SMILES: COc1ccc(NS(=O)(=O)c2ccccc2)cc1N1CCN(C)CC1

pKi [8]: 7.90
SMILES: CNc1cc(NS(=O)(=O)c2ccc(N)cc2)cc(NC)n1

pKi [8]: 8.70 | Selectivity (Homo sapiens): > 100
SMILES: COc1ccc(NS(=O)(=O)c2cc(Cl)cc(Cl)c2)cc1N1CCN(C)CC1

pKi [8]: 9.10 | Selectivity (Homo sapiens): > 250
SMILES: COc1ccc(NS(=O)(=O)c2ccc3c(Cl)cccc3c2)cc1N1CCN(C)CC1
